System: HEK-293T
Assay: Multiplex assay against HEK293T;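 for Population Tubulin-Different-Phenotype (%): share of the cells with healthy nuclei that show this phenotype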
Type: toxicity, cell-based
Settings: human
Procedure, shortened: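 Four dyes were applied at seeding to live cells: Hoechst33342, BioTracker Green Microtubule Cytoskeleton Dye, MitoTracker Red and Annexin V Alexa Fluor 680. Imaging after compound addition used a CQ1 microscope at 37°C and 5% CO2. CellPathfinder machine-learning gating then sorted cells into Hoechst high-intensity objects or normal cells, normal cells into healthy, pyknosed or fragmented nuclei, and pyknosed cells into mitotic or apoptotic, with tubulin, mitochondrial-mass and membrane-permeability phenotypes given as per cents of healthy-nucleus cells.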

[1] = 12 h, 1 µM, compound concentration 1 uM, replicate 1
[2] = 12 h, 1 µM, compound concentration 1 uM, replicate 2
[3] = 12 h, 10 µM, compound concentration 10 uM, replicate 1
[4] = 12 h, 10 µM, compound concentration 10 uM, replicate 2
[5] = 24 h, 1 µM, compound concentration 1 uM, replicate 1
[6] = 24 h, 1 µM, compound concentration 1 uM, replicate 2
[7] = 24 h, 10 µM, compound concentration 10 uM, replicate 1
[8] = 24 h, 10 µM, compound concentration 10 uM, replicate 2

CCN1CCN(c2ccc(Nc3cc(N(C)C(=O)Nc4c(Cl)c(OC)cc(OC)c4Cl)ncn3)cc2)CC1 [INFIGRATINIB]
Population Apoptotic (%) [1]: 26%
Population Fragmented Nuclei (%) [1]: 18%
Population Healthy Nuclei (%) [1]: 37%
Population Hoechst High Intensity Objects (%) [1]: 19%
Population Membrane Permeable-Phenotype (%) [1]: 18%
Population Mitochondria Different-Phenotype (%) [1]: 14%
Population Mitotic Cells (%) [1]: 73%
Population Normal (%) [1]: 80%
Population Pyknosed Nuclei (%) [1]: 44%
Population Tubulin-Different-Phenotype (%) [1]: 52%
Total Cell Count [1]: 470
Population Apoptotic (%) [2]: 14%
Population Fragmented Nuclei (%) [2]: 4%
Population Healthy Nuclei (%) [2]: 84%
Population Hoechst High Intensity Objects (%) [2]: 3%
Population Membrane Permeable-Phenotype (%) [2]: 6%
Population Mitochondria Different-Phenotype (%) [2]: 27%
Population Mitotic Cells (%) [2]: 85%
Population Normal (%) [2]: 96%
Population Pyknosed Nuclei (%) [2]: 11%
Population Tubulin-Different-Phenotype (%) [2]: 81%
Total Cell Count [2]: 1084
Population Apoptotic (%) [3]: 18%
Population Fragmented Nuclei (%) [3]: 19%
Population Healthy Nuclei (%) [3]: 56%
Population Hoechst High Intensity Objects (%) [3]: 14%
Population Membrane Permeable-Phenotype (%) [3]: 7%
Population Mitochondria Different-Phenotype (%) [3]: 10%
Population Mitotic Cells (%) [3]: 81%
Population Normal (%) [3]: 85%
Population Pyknosed Nuclei (%) [3]: 23%
Population Tubulin-Different-Phenotype (%) [3]: 13%
Total Cell Count [3]: 527
Population Apoptotic (%) [4]: 9%
Population Fragmented Nuclei (%) [4]: 7%
Population Healthy Nuclei (%) [4]: 87%
Population Hoechst High Intensity Objects (%) [4]: 2%
Population Membrane Permeable-Phenotype (%) [4]: 5%
Population Mitochondria Different-Phenotype (%) [4]: 11%
Population Mitotic Cells (%) [4]: 90%
Population Normal (%) [4]: 97%
Population Pyknosed Nuclei (%) [4]: 5%
Population Tubulin-Different-Phenotype (%) [4]: 24%
Total Cell Count [4]: 1732
Population Apoptotic (%) [5]: 37%
Population Fragmented Nuclei (%) [5]: 16%
Population Healthy Nuclei (%) [5]: 60%
Population Hoechst High Intensity Objects (%) [5]: 19%
Population Membrane Permeable-Phenotype (%) [5]: 10%
Population Mitochondria Different-Phenotype (%) [5]: 31%
Population Mitotic Cells (%) [5]: 62%
Population Normal (%) [5]: 80%
Population Pyknosed Nuclei (%) [5]: 23%
Population Tubulin-Different-Phenotype (%) [5]: 78%
Total Cell Count [5]: 436
Population Apoptotic (%) [6]: 6%
Population Fragmented Nuclei (%) [6]: 7%
Population Healthy Nuclei (%) [6]: 82%
Population Hoechst High Intensity Objects (%) [6]: 5%
Population Membrane Permeable-Phenotype (%) [6]: 9%
Population Mitochondria Different-Phenotype (%) [6]: 20%
Population Mitotic Cells (%) [6]: 93%
Population Normal (%) [6]: 94%
Population Pyknosed Nuclei (%) [6]: 9%
Population Tubulin-Different-Phenotype (%) [6]: 87%
Total Cell Count [6]: 1343
Population Apoptotic (%) [7]: 19%
Population Fragmented Nuclei (%) [7]: 13%
Population Healthy Nuclei (%) [7]: 76%
Population Hoechst High Intensity Objects (%) [7]: 10%
Population Membrane Permeable-Phenotype (%) [7]: 15%
Population Mitochondria Different-Phenotype (%) [7]: 4%
Population Mitotic Cells (%) [7]: 80%
Population Normal (%) [7]: 89%
Population Pyknosed Nuclei (%) [7]: 9%
Population Tubulin-Different-Phenotype (%) [7]: 24%
Total Cell Count [7]: 608
Population Apoptotic (%) [8]: 10%
Population Fragmented Nuclei (%) [8]: 23%
Population Healthy Nuclei (%) [8]: 74%
Population Hoechst High Intensity Objects (%) [8]: 4%
Population Membrane Permeable-Phenotype (%) [8]: 11%
Population Mitochondria Different-Phenotype (%) [8]: 2%
Population Mitotic Cells (%) [8]: 90%
Population Normal (%) [8]: 95%
Population Pyknosed Nuclei (%) [8]: 2%
Population Tubulin-Different-Phenotype (%) [8]: 26%
Total Cell Count [8]: 3002

Reference: ChEMBL document CHEMBL4689842, “EUbOPEN Chemogenomics Library wave 1” (2021)
